Published values collected from several papers.
Lines come from different studies, so protocols differ.
Target: D(1A) dopamine receptor (DRD1, Homo sapiens, UniProt P21728)

| SMILES | assay | conditions | measurement | result |
| --- | --- | --- | --- | --- |
| Cc1c(N2CCNCC2)nc2ccc(Br)cc2c1C(=O)NC[C@H](CCC(=O)O)c1ccccc1Cl | ligand displacement | 10 µM | inhibition | 31.6% |
| Clc1ccc2c(C3CCN(CCc4c[nH]c5ccccc45)CC3)c[nH]c2c1 | ligand displacement, radioligand | 10 µM | inhibition | 100% |
| CCN(CC)CCCC[C@H](NC(=O)[C@H](CC(C)C)NC(=O)[C@H](C)NC(=O)[C@H](Cc1ccccc1)NC(=O)c1ccc(C(C)(C)C)cc1)C(=O)N[C@@H](CO)C(=O)OC | ligand displacement, radioligand | 10 µM | inhibition | 4% |
| CC(Cc1ccccc1)NCCn1cnc2c1c(=O)n(C)c(=O)n2C (stereo not drawn) | ligand displacement, radioligand | 10 µM | inhibition | 8% |
| c1ccc(C(NCCNC(c2ccccc2)c2ccccc2)c2ccccc2)cc1 | cell-free assay | 10 µM | inhibition | 24% |
| COCc1c(-c2cc3cc(C)cc(OC)c3s2)c2c(N)ncnn2c1CN1CCNC(=O)C1 | ligand displacement, radioligand | 10 µM | inhibition | 10% |
| CN(CCN1CCC(OC(=O)Nc2ccccc2-c2ccccc2)CC1)C(=O)c1ccc(CN2CCC(C(N)=O)CC2)cc1 | ligand displacement, radioligand | 1 µM | inhibition | 1% |
| C[C@H](C(=O)N[C@H]1COc2ccccc2[C@@H]1S(C)(=O)=O)c1ccc(F)cc1 | cell-free assay | 10 µM | inhibition | -6% |
| CC(C)N1CCC[C@H]1CNC(=O)c1cn(C2CCCC2)c(=O)c2c1c1ccccc1n2C | ligand displacement, radioligand | 10 µM | inhibition | 5% |
| Nc1ncc(-c2nc(N3CCOCC3)nc(N3CCOCC3)n2)c(C(F)F)n1 | cell-free assay, radioligand | 10 µM | remaining signal | 90.9% |
| Cn1cncc1[C@@](O)(COc1ccc(C#N)cc1-c1ccc(OC(F)(F)F)cc1)c1ccc(C#N)cc1 | ligand displacement | 10 µM | inhibition | 19% |
| COc1ccc(S(=O)(=O)N2CCCCC2)cc1C | ligand displacement, radioligand | 10 µM | inhibition | < 30% |
